Test results reported in ChEMBL document CHEMBL2034962, “Immunosuppressive decalin derivatives from red yeast rice” (J Nat Prod, 2012).
Activity calls are given as the source filed them. The calls are words filed in the database; no cut-off is given here.

Tests used:
[1] = test system: T-cell; experiment: Immunosuppressive activity in human T lymphocytes assessed as inhibition of PMA-ionomycin-induced cell proliferation at 10 to 100 uM after 72 hrs by BrdU-based ELISA analysis; type: functional
Method in brief: (§1)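 Nonadherent buffy-coat T lymphocytes (Ficoll, adherence-depleted) at 10^5 cells/well in RPMI 1640 + 10% FBS, in triplicate. Costimulated with PMA–ionomycin ± compound (10–100 μM) for 72 h. BrdU added at 10 μM final, 14 h before the end. Incorporation read by ELISA. Lovastatin and simvastatin served as positive controls. Means ± SEM, one-way ANOVA.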

[2] = Cytotoxicity against human T lymphocytes at 10 to 100 uM after 72 hrs by MTT assay; details: t-cell
Method in brief: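 T cells from buffy-coat blood via Ficoll separation, with macrophages removed by adherence. Cultured at 1 × 10^5 cells/well in RPMI 1640 + 10% FBS, n = 3, with 10–100 μM compound for 72 h. MTT (5 mg/mL) added for 4 h, then dissolved in 10% SDS/50% DMF, pH 7.2. A570 read; viability = Atreated/Acontrol × 100.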

[3] = test system: T-cell; experiment: Immunosuppressive activity in human T lymphocytes assessed as inhibition of PMA-ionomycin-induced cell proliferation after 72 hrs by BrdU-based ELISA analysis; type: functional; method in brief: as §1

Row | SMILES | inhibition [1] | Activity [2] | inhibition [3] | Activity [1]
1 | C[C@H]1C=C2C=C[C@H](C)[C@]3(CCC(=O)O3)[C@H]2CC1 (relative stereo) | Active | Non-toxic | – | –
2 | C[C@@H]1CC[C@@H]2[C@@H](CCC(=O)O)[C@@H](C)C=C[C@H]2C1 [HEPTAKETIDE] | – | Non-toxic | Dose-dependent effect | Active
3 | C[C@H]1C=C2C=C[C@H](C)[C@H](CCC(=O)O)[C@H]2CC1 [MONASCUSIC ACID A] | – | Non-toxic | Dose-dependent effect | Active
4 | C[C@@H]1CC[C@@H]2[C@@H](/C=C/C(=O)O)[C@@H](C)C=C[C@H]2C1 [MONASCUSIC ACID B] | – | Non-toxic | Dose-dependent effect | Active
5 | C[C@@H]1CC[C@@H]2/C(=C/CC(=O)O)[C@@H](C)C=C[C@H]2C1 [MONASCUSIC ACID C] | – | Non-toxic | Dose-dependent effect | Active
6 | C[C@H]1C=C2C=C[C@H](C)[C@H](/C=C/C(=O)O)[C@H]2CC1 [MONASCUSIC ACID D] | – | Non-toxic | Dose-dependent effect | Active
7 | C[C@H]1C=C2C=C[C@H](C)/C(=C\CC(=O)O)[C@H]2CC1 [MONASCUSIC ACID E] | Active | Non-toxic | – | –
